Source: PubChem BioAssay (several laboratories)
Calb FLC: C. albicans growth inhibition with fluconazole, primary screen, CaCi-2 strain, Alamar Blue fluorescence. hit rate 0.57% among 300,000. growth inhibition, % (no concentration beside the values). C. albicans CaCi-2 (fluconazole-resistant clinical isolate) + fluconazole, 48 h;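 active means growth inhibition above about 58% in most replicates, limit read from the data, passing the limit was not always enough; inconclusive means exactly half the replicates above a set limit; inactive means most replicates below a set limit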;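 further: all wells also contain fluconazole at 8 µg/ml as a sub-toxic cotreatment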
Beta apoptosis: inhibitors of cytokine-induced beta cell apoptosis, primary screen, luminescence; AID 435005, 2010; INS-1E cytokine-induced death, ATP luminescence, 48 h; percent of positive-control rescue, neutral wells zero; hit rate 0.8% among 300,000; protection from apoptosis, % (no concentration beside the values);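 active means Every replicate reaches about 75%, or at least half do and their mean reaches it too, limit read from the data; inconclusive means At least half of replicates reach the limit but their mean does not; inactive means Under half of replicates reach the limit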;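 further: higher means more ATP so stronger rescue from cytokine killing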
Mdm2-MdmX inh: inhibitors of human Mdm2-MdmX association, primary screen, cell-based, luminescence, split luciferase, SaOS-2, uHTS. Protein Mdm4 (Homo sapiens) + E3 ubiquitin-protein ligase Mdm2 (Homo sapiens), …. SaOS-2 split-luciferase Mdm2/MdmX complementation. inhibition, % at 8 µM. hit rate 3% among 330,000;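 active means inhibition of at least 50% at 8 µM in the primary screen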
Target sequence (O15151 whole entry, looked up): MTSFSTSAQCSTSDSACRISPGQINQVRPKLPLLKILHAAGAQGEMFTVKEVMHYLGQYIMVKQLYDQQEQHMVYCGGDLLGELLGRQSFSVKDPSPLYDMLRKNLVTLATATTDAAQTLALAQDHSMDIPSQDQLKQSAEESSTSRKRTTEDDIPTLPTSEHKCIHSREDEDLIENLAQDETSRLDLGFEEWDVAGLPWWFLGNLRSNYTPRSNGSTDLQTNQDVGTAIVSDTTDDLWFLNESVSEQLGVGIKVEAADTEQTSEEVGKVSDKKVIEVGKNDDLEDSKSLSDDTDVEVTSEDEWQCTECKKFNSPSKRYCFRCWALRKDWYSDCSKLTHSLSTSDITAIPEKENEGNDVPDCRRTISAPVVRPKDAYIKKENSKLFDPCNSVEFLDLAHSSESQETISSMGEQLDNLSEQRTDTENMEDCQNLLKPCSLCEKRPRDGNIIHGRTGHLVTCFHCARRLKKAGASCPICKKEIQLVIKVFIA
Target sequence (Q00987 whole entry, looked up): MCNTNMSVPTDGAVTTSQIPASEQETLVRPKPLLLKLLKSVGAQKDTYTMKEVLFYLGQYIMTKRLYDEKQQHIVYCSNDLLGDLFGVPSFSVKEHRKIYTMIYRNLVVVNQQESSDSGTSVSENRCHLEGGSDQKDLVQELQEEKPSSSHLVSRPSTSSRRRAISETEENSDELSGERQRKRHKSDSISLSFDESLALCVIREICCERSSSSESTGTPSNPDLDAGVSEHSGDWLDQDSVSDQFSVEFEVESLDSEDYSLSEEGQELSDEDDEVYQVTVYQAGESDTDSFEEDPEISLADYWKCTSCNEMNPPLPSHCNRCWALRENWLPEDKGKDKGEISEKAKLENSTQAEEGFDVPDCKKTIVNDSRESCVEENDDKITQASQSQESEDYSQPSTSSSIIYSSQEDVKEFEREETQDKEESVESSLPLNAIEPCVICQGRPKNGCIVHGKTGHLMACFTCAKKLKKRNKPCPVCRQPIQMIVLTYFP
CSC inhib: cancer stem cell viability inhibitors, primary screen, luminescence | inhibition, % at 7.5 µM | cancer stem cell-like cells viability | hit rate 1.1% among 300,000; in the data active means inhibition above about 75%; inconclusive means no clear call, values can overlap the other calls; tested in HMLE shEcad cells
SKKanGAS inh: S. pyogenes SKKanGAS growth inhibitors in kanamycin, primary screen, streptokinase expression inhibitor project, SKKanGAS strain, BacTiter-Glo luminescence; 6 h; inhibition, % at 7.5 µM; hit rate 1.3% among 300,000;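 active means mean replicate score, as percent of positive control median, at least 50; inconclusive means mean below 50 but one replicate at or above 50; inactive means mean and every replicate below 50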;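 further: strain carries kanamycin resistance gene driven by streptokinase promoter and grows in 40 µg/ml kanamycin; loss of luminescence reflects streptokinase promoter inhibition or plain growth inhibition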
T cruzi repl: inhibitors of intracellular T. cruzi growth, primary screen, luminescence, NIH3T3 host cells | T. cruzi beta-gal in NIH3T3, 90 h | inhibition, % (test concentration not listed) | hit rate 1.4% among 300,000 | AID 1885, 2009;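 active means mean inhibition across valid replicates above about 55%, limit read from the data; inconclusive means mean below that limit but half or more replicates reach it; inactive means mean below it, under half of replicates reach it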;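 further: signal also drops with host cell toxicity which is not excluded here; higher percent means less beta-gal luminescence so fewer parasites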
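Read-out: Parasite load inhibition, % | Test system: Mouse NIH/3T3 fibroblasts infected with β-gal-expressing T. cruzi Tulahuen C4 | Amount: 5,000 cells/well | Medium: DMEM, 2% fetal bovine serum | Signal: GalScreen β-gal luminescence, detergent lysis, 60 min | Timing: 3 h attach, ≥90 h co-culture | Also added: Tulahuen C4 trypomastigotes, 5000/well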
Large screens that a line does not name were inactive. An excerpt weighted towards active compounds, which were near 5.7% of everything screened.

O=C(Nc1ccncc1)c1cc(S(=O)(=O)N2CCN(c3ccccc3)CC2)ccc1Cl	T cruzi repl 61
CC(Oc1ccccc1)C(=O)N=C1SC2CS(=O)(=O)CC2N1Cc1ccccc1 (configuration not stated)	none
CCOC(=O)CNC(=S)N(Cc1ccco1)Cc1ccccc1Cl	none
N#Cc1ccccc1CN1C(=O)S/C(=C/c2cccn2-c2ccc(C(=O)O)cc2)C1=O	SKKanGAS inh 56.5
COc1cccc2sc(NNC(=O)COc3ccccc3)nc12	none (no result: CSC inhib)
CC1=NN(c2ccc([N+](=O)[O-])cc2)C(=O)/C1=C\N(C)C	SKKanGAS inh 56
O=C(N/N=C/c1ccc[nH]1)c1ccc(Cl)cc1	none
Cc1cccc(C(=O)NNC(=S)NC(=O)c2ccccc2)c1	SKKanGAS inh 96
O=C1/C(=C/c2ccc(O)c(O)c2)SC(=S)N1Nc1ccccc1	Calb FLC 114.2 (no result: Beta apoptosis, Mdm2-MdmX inh, CSC inhib)
Cc1ccc(/C=N/Nc2nc3ccccc3[nH]2)s1	Calb FLC inconclusive
O=C(O)Cc1ccc(O)c(O)c1	T cruzi repl inconclusive
COc1ccc(C(=O)Nc2ccccc2C(=O)N/N=C/c2ccccn2)cc1OC	Beta apoptosis 95
O=C(Nc1nnc(-c2ccc(Br)cc2)o1)c1cccc(N2C(=O)CCC2=O)c1	SKKanGAS inh 87.6 (no result: Beta apoptosis)
CCOc1ccc(NC(=O)CN2CCc3cc4c(cc3C2)OCCCO4)cc1OCC	none
CCN1C(Nc2ccccc2)=NC[C@@H]1Cc1ccccc1	none
O=C(COc1ccccc1)Nc1nnc(-c2ccccc2Cl)o1	SKKanGAS inh 53
O=C(Nc1ccc(C(=O)N2CCCCC2)cc1)c1ccc([N+](=O)[O-])cc1	none
Cc1ccc(C)c(S(=O)(=O)Nc2cc(SCC(=O)O)c(O)c3ccccc23)c1	Beta apoptosis 130 (no result: Calb FLC, Mdm2-MdmX inh, SKKanGAS inh, T cruzi repl)
Cc1cc(C(=O)COC(=O)c2ccc3c(c2)OCO3)c(C)n1Cc1cccs1	none
O=C(Nc1ccccn1)c1ccc(CN(c2ccccc2)S(=O)(=O)c2ccccc2)cc1	none (no result: Beta apoptosis)
O=C1C=C(c2ccc(Cl)c(C(F)(F)F)c2)C[C@@H](c2ccc(Cl)cc2)C1	CSC inhib 116 (no result: Calb FLC, SKKanGAS inh, T cruzi repl)
O=C(/C=C/c1ccc([N+](=O)[O-])cc1)Oc1ccc(/C=N/NC(=O)c2ccncc2)cc1	T cruzi repl 54.5
O=S(=O)(c1ccc(OC(F)(F)F)cc1)N1CCC(O)(c2cccc(C(F)(F)F)c2)CC1	none
Cc1ccc(NS(=O)(=O)c2cc([N+](=O)[O-])ccc2NNC(=S)Nc2cccc(Cl)c2)c(C)c1	CSC inhib 100, SKKanGAS inh 88 (no result: Mdm2-MdmX inh)
O=C(CSc1nnc(NC(=O)C2CC2)s1)NCc1ccccc1	none (no result: Beta apoptosis)
c1ccc(Nc2nc(-c3ccccn3)cs2)cc1	Calb FLC inconclusive, SKKanGAS inh 99.7
COc1ccc(/C=C/C(=O)NC(=S)NNC(=O)[C@H]2C[C@@H]2c2ccccc2)cc1OC	SKKanGAS inh 63.2 (no result: Calb FLC)
COc1ccc(CCNc2cc(N3CCN(C(=O)c4ccc(C)cc4)CC3)ccc2[N+](=O)[O-])cc1OC	Beta apoptosis 90
O=[N+]([O-])c1cccc(-c2nnc(-c3ccccc3)o2)c1	none (no result: Beta apoptosis)
CN1CCN(c2ncnc3sc(-c4ccccc4)cc23)CC1	T cruzi repl 74
Cc1cccc(NC(=O)c2cccc(Cn3cc(Br)c([N+](=O)[O-])n3)c2)c1C	T cruzi repl 58
Clc1ccc(C2=Nn3c(nnc3-c3cc(-c4ccccc4)n[nH]3)SC2)cc1	none
Cn1cc(C(=O)N/N=C/c2cccs2)c2ccccc21	none
COc1ccc(CNC(=O)CN(C(=O)CCC(=O)Nc2nccs2)c2ccc3c(c2)OCO3)cc1	none
N#C/C(=C\c1ccc(N2CCCCC2)c([N+](=O)[O-])c1)c1nn(-c2ccccc2)c(N)c1C#N	T cruzi repl 62.2
CCCOc1ccc(N2C(=O)CC(NCC(=O)OCC)C2=O)cc1 (configuration not stated)	none
CCCCCOc1ccc(C(=O)C(c2ccccc2)N2CCOCC2)cc1 (configuration not stated)	none
CC(C)(C)c1ccc(C(=O)CC(Sc2ccc(Cl)cc2)C(=O)O)cc1 (configuration not stated)	CSC inhib 79, T cruzi repl 60
Fc1ccccc1-c1nc(NCc2ccccc2)c2ccccc2n1	none
COc1ccc(CNC(=O)CNC(=O)CNS(=O)(=O)c2ccc(C)c(C)c2)cc1	none
O=C(Nc1nnc(-c2cccs2)o1)c1cccc(F)c1	Calb FLC 87, SKKanGAS inh 85
Oc1ccc(/C=N/Nc2nc(-c3cccnc3)nc3ccccc23)c(O)c1	Calb FLC inconclusive
Cc1cc(Oc2ccc(-c3ccccc3)cc2)nc(N2CCOCC2)n1	SKKanGAS inh 54.0
O=C(Cc1ccccc1Cl)N1CCN(c2ncccn2)CC1	none
COCCCNC(=O)C[C@H]1C[C@H](C(=O)N2CCOCC2)[C@@]2(CCC3CCCC3)c3[nH]c4ccc(Cl)cc4c3CCN2C1=O	none (no result: Calb FLC, Beta apoptosis, CSC inhib, SKKanGAS inh, T cruzi repl)
O=C(COc1ccc([N+](=O)[O-])cc1)NCc1cccnc1	none
O=C(O)c1ccccc1-c1ccccc1C(=O)Nc1cccc(-c2nc3ccccc3o2)c1	Calb FLC 89
Cc1ccc(C(=O)OCC(=O)c2cc(C)n(CC3CCCO3)c2C)cc1 (configuration not stated)	none
COc1cc(NC(=S)NCCC(c2ccccc2)c2ccccc2)c(OC)cc1Cl	none
CCOc1ccc(CN2CCN(Cc3nc(C(C)C)cs3)CC2CCO)cc1 (configuration not stated)	T cruzi repl 58
CC(=C\c1ccccc1)/C=C1/SC(=S)N(CCCC(=O)O)C1=O	none
Clc1ccc(OCCOCCN2CCc3ccccc3C2)c(Cl)c1	T cruzi repl 59
CN(C)CCCN(C(=O)CCOc1ccccc1)c1nc2c(F)cccc2s1	T cruzi repl 59 (no result: Beta apoptosis, Mdm2-MdmX inh, CSC inhib)
CN(C)CCCN(C(=O)CCc1ccccc1)c1nc2c(F)cccc2s1	T cruzi repl 58
CCC(C)(C)c1ccc(OCCCC[n+]2cccc(C)c2)c(C(C)(C)CC)c1	SKKanGAS inh inconclusive, T cruzi repl 59.6 (no result: Beta apoptosis, Mdm2-MdmX inh, CSC inhib)
C#CCNC(=O)C1=C[C@H](C(C)(C)C)C[C@H](OCCCCO)O1	none
CN(C)Cc1nc2ccccc2c(=O)n1Cc1nc(-c2cc3ccccc3o2)cs1	SKKanGAS inh 74, T cruzi repl 65
COc1cccc(OC)c1C(=O)NCCc1ccccc1	none
